Experimental data published in ChEMBL document CHEMBL4765453, “Phenanthrolinic analogs of quinolones show antibacterial activity against M. tuberculosis” (Eur J Med Chem, 2020).
≈ marks a conversion by molar mass, not a printed value.

Tested on: Mycobacterium tuberculosis
Test: Antibacterial activity against Mycobacterium bovis BCG measured after 7 days by resazurin microtiter assay
Assay type: functional
Settings: variant bovis BCG, 168 h, time 7 day
Summary of the method: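 Resazurin microtiter assay with two-fold drug dilutions in complete 7H9 broth. Exponential-phase cells are diluted to a final OD600 of 0.005 in 7H9 without Tween. Incubation is 7 days at 37°C, then 0.01% resazurin is added and plates are held 24 h more. MIC is the lowest concentration preventing the blue-to-pink change. Each MIC is determined three times in duplicate experiments.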

CCn1cc(C(=O)O)c(=O)c2cc([N+](=O)[O-])c3cccnc3c21 was tested. Which MIC90 did it give?
The MIC90 was 2.67 µM (≈ 0.836 µg/mL).

For CC1COc2c(N3CCN(C)CC3)c(F)cc3c(=O)c(C(=O)O)cn1c23 (stereo unspecified) [OFLOXACIN], which MIC90 is on record?
Its MIC90 is 1.73 µM (≈ 0.625 µg/mL).

Which MIC90 does the source give for CCOC(=O)c1cn(C)c2c(cc([N+](=O)[O-])c3cccnc32)c1=O here?
Its MIC90 is 2.35 µM (≈ 0.769 µg/mL).

With CCOC(=O)c1cn(CC)c2c(cc([N+](=O)[O-])c3cccnc32)c1=O as the compound, how does the MIC90 read?
The MIC90 was 2.5 µM (≈ 0.853 µg/mL).

For Cn1cc(C(=O)O)c(=O)c2cc([N+](=O)[O-])c3cccnc3c21, which MIC90 is on record?
Its MIC90 is 1.4 µM (≈ 0.419 µg/mL).

Which MIC90 does the source give for NCC[C@H](O)C(=O)N[C@@H]1C[C@H](N)[C@@H](O[C@H]2O[C@H](CN)[C@@H](O)[C@H](O)[C@H]2O)[C@H](O)[C@H]1O[C@H]1O[C@H](CO)[C@@H](O)[C@H](N)[C@H]1O [AMIKACIN] here?
Its MIC90 is 0.46 µM (≈ 0.269 µg/mL).
